Source: PubChem
A selection: hits, their analogues and other compounds. The true share with any hit is near 4.4%.
MPTP block: blocks calcium-induced mitochondrial swelling | inhibition, % at 10 µM | isolated mouse mitochondria, Ca2+ swelling absorbance, 30 min | actives 1.4% (n = 360,000);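 active means inhibition of 50% or more, scaled per plate between neutral and stimulator controls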;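 further: 0% = DMSO wells given calcium and 100% = 1 mM EGTA wells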
EBI2 block: EBI2 (human) antagonism. P32249. EBI2 beta-arrestin recruitment, luminescence, 7a,25-OHC stimulated. inhibition, % at 5 µM. actives 0.81% (n = 360,000). AID 651636; in the data active means inhibition above about 38%;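 further: enzyme fragment complementation signal reports receptor beta-arrestin coupling in cells; 0% = agonist plus DMSO wells and 100% = wells without agonist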
Target sequence (P32249 whole entry, looked up, the tested form may be a part): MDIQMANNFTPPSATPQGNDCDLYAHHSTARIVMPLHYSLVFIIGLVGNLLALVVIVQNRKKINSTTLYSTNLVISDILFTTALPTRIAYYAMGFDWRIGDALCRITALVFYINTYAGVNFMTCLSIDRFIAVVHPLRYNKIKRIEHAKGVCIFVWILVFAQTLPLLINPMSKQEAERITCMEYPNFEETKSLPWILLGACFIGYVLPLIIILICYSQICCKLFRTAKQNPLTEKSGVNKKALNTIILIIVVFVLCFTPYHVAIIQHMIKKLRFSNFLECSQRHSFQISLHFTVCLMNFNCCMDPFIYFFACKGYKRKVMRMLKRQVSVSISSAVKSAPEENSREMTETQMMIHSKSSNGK
SENP1 FRET inh: inhibitors of human SENP1 SUMO protease catalytic domain; recombinant SENP1 catalytic domain, CyPet-SUMO1-YPet FRET cleavage; inhibition, % at 10 µM; actives 0.21% (n = 360,000); AID 624204;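 active means inhibition at least 30% at 10 µM, raw YFP signal under a set limit, fluorescence ratio 0.5 to 1.5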;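 further: 0% = enzyme with DMSO and 100% = no enzyme wells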
Target sequence (Q9P0U3 419-644 limits assumed): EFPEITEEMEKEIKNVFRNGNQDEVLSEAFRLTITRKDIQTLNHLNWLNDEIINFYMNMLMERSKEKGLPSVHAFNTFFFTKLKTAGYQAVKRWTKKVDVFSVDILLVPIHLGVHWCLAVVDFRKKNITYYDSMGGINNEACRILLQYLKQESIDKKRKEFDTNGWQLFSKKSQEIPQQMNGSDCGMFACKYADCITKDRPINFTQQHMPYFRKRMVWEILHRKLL
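Test system: human SENP1 catalytic domain; medium: Tris pH 8 buffer plus EDTA, NaCl, BME, BSA, NP40, catalase; incubation: 50 min reaction at room temperature; technique: FRET, CFP and YFP emission; controls: no-enzyme low control and enzyme-plus-DMSO high control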
NR3A LBD binder: NR3A (human) ligand-binding domain modulation; NR3A LBD differential scanning fluorimetry, Tm shift; 0% = protein alone, 100% = glycine-bound protein; Tm shift relative to glycine control, % at 25 µM; actives 2.5% (n = 340,000);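 active means melting temperature shift of at least 10% of the positive control shift, at one fixed dose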
Rh123 counter: mitochondrial membrane potential, counter-screen | actives 78% (n = 5,000) | AID 624504 | isolated mitochondria, Rhodamine 123 fluorescence | inhibition, % at 10 µM | shares compounds with MPTP block; in the data active means inhibition above about 22%;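 further: 0% = DMSO vehicle and 100% = positive control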
MPTP abs DR: dose response confirmation of mitochondrial permeability transition pore inhibitors; actives 58% (n = 780); shares compounds with MPTP block; AID 651561; isolated mitochondria swelling, absorbance; IC50, µM; in the data active means IC50 below about 20 µM
MPTP counter DR: counter-screen for mitochondrial permeability transition pore inhibitors, dose response; shares compounds with MPTP block; isolated mitochondria counterscreen, fluorescence read-out; IC50, µM; actives 49% (n = 780); AID 651564; in the data active means IC50 below about 80 µM
Active calls of the source: *; i = inactive; . = no result given.

SMILES | MPTP block | EBI2 block | SENP1 FRET inh | NR3A LBD binder | Rh123 counter | others
O=C(NCc1cccc(C(F)(F)F)c1)c1[nH]c(C(F)(F)F)nc1-c1ccccc1 | 51* | -8 | 2 | . | 99*
CCOC(=O)[C@]12CCC=C1N(Cc1ccco1)C(=O)[C@H](CC(=O)N1CCN(C(=O)C3CC3)CC1)C2 | 2 | -2 | -2 | . | .
CN(C)CCCN(C(=O)c1ccc(S(=O)(=O)N(C)C2CCCCC2)cc1)c1nc2ccc(Br)cc2s1 | 2 | 10 | 3 | 0 | .
O=C(CSCc1ccc(C(=O)O)cc1)Nc1ccc2ccccc2c1 | 1 | 1 | 3 | 0 | .
Cc1oc(/N=C/c2ccccc2)c(C#N)c1C | -1 | -4 | -4 | 3 | .
C=CCNc1nc(N2CCCCC2)c(C#N)c2c1CN(Cc1ccccc1)CC2 | 0 | 13 | -16 | -14 | .
COc1ccc(/C=C/c2nc(-c3ccccc3O)n[nH]2)cc1 | 56* | 15 | -3 | 40* | 46*
CCOc1ccc(OCC(O)CNC2CCN(Cc3ccccc3)CC2)cc1 (centres undefined) | 2 | 32 | 0 | -2 | .
CCc1ccccc1NC(=O)CNC(=O)CCNC(=O)Nc1ccccc1 | 1 | -1 | 1 | -1 | .
CCCCCCN1C[C@H](n2cc(-c3ccc(F)cc3)nn2)[C@@H](O)C[C@@H]1c1ccc(C)cc1 | 1 | 16 | 0 | . | .
CC(=O)N(C)c1ccc(NC(=O)Nc2ccc(Cl)cc2)cc1 | 56* | 8 | 2 | 0 | 78*
CN(C)S(=O)(=O)c1ccc(C(=O)N2CCN(S(=O)(=O)c3ccc4c(c3)OCCO4)CC2)cc1 | 1 | -6 | 2 | -1 | .
COc1ccc(N2CCN(S(=O)(=O)c3ccc4c(c3)CCCC4)CC2)c([N+](=O)[O-])c1 | 79* | 26 | 0 | 0 | 79*
Cc1nn(C)c(C)c1NC(=O)COc1ccccc1C#N | 0 | 9 | -2 | 1 | .
O=[N+]([O-])c1ccc2nc(C3CCCCC3)[nH]c2c1 | 14 | 3 | 1 | -2 | .
O=[N+]([O-])c1cc(C(F)(F)F)cc([N+](=O)[O-])c1NCCNC(=S)Nc1ccc(Cl)c(Cl)c1 | 76* | 3 | 3 | 26* | 69*
Cc1cc(C)cc(N=Cc2ccc([N+](=O)[O-])s2)c1 | 2 | 10 | -1 | -20 | .
O=C1NC(=Nc2ccc(Cl)cc2)SC1Cc1cc(Cl)ccc1Cl (centres undefined) | 65* | 4 | 1 | -6 | 84*
Cc1cccc(NC(=S)NC(NC(=O)OCc2ccccc2)C(Cl)(Cl)Cl)c1 (centres undefined) | 74* | 15 | 2 | 27* | 80*
O=C1c2cc(Cl)ccc2OC2(CCNCC2)C12CC(c1ccccc1)=NO2 (centres undefined) | 71* | -6 | 1 | 1 | -16 | MPTP abs DR=8.9*;MPTP counter DR=>80
COc1ccc(CCNc2ncnc3sccc23)cc1OC | 95* | -15 | -52 | 2 | 80*
Cc1ccc(NC(=O)Cn2c(=O)oc3cc(S(=O)(=O)N4CCC(C)CC4)ccc32)cc1C | 70* | 3 | 2 | -8 | 90*
CC(NC(=S)NC1CCC(C(C)(C)C)CC1)c1ccccc1 (centres undefined) | 55* | -2 | 2 | 6 | 87*
CCOC(=O)C1(CCOc2ccccc2)CCN(Cc2cccc(OC)c2OC)CC1 | 75* | 5 | 0 | 1 | 33*
COc1ccc(CNC(=O)Nc2ccc([N+](=O)[O-])cc2)cc1 | 99* | 8 | 4 | -16 | 82*
SMILES | MPTP block | EBI2 block | SENP1 FRET inh | NR3A LBD binder | Rh123 counter | others
O=C(NCc1nc(-c2ccc(C(F)(F)F)cc2)no1)Nc1ccc(OC(F)(F)F)cc1 | 78* | 4 | 0 | 36* | 74*
CC(C)c1ccccc1NC(=O)C1C2C=CC(C2)C1C(=O)O (centres undefined) | 0 | -4 | 3 | 2 | .
COc1ccc(N2CCN(C(=O)COC(=O)[C@@H](NC(=O)c3ccccc3Cl)C(C)C)CC2)cc1 | 0 | 0 | -2 | 1 | .
CC1=C(C)/C(=N\OS(=O)(=O)c2ccc(C)cc2)C=CC1=O | 98* | 7 | 2 | 4 | 104*
CC(C)N=c1scc(-c2cccs2)n1/N=C/c1ccc(O)c(O)c1O | 95* | -12 | 13 | 6 | 50*
Cc1cc(C)cc(NC(=O)Nc2ccc(-n3ccc(C(F)(F)F)n3)cc2)c1 | 87* | 13 | 2 | 17* | 83*
C/C(CC(=O)Nc1ccc(Cl)c(C(F)(F)F)c1)=N\NC(=O)c1cccc(O)c1 | 2 | -9 | 2 | -3 | .
CN(C)CCCNc1ncnc2c1c(-c1ccccc1)cn2-c1ccccc1 | 59* | 13 | -7 | -1 | -6 | MPTP abs DR=i;MPTP counter DR=>80
COc1ccc(CCN2CCC(Nc3nc4ccccc4n3Cc3ccc(F)cc3)CC2)cc1 | 83* | -2 | 1 | 1 | -14
OCCNCc1cc(Br)ccc1OCc1ccc(Cl)cc1Cl | 82* | -3 | -50 | -1 | 20*
O=C(Nc1ccc(C(=O)OC[C@@H]2CCCN3CCCC[C@H]23)cc1)c1cccc(Br)c1 | 70* | -5 | 2 | -7 | -7 | MPTP abs DR=14*;MPTP counter DR=47*
Cc1onc(-c2ccccc2)c1C(=O)Nc1sc2c(c1C#N)CCC2 | 4 | 12 | -29 | 2 | .
CCCCN1CC(COCc2ccccc2)Oc2cc(Br)ccc2S1(=O)=O (centres undefined) | -1 | 14 | -5 | 4 | .
Cc1ccccc1OCCCc1c(C)n[nH]c1C | 0 | -9 | 3 | -2 | .
Cc1cccc(Oc2cc([N+](=O)[O-])cc3c2C(=O)Nc2ccccc2O3)c1 | 46 | 28 | 28 | -27 | .
CCOc1ccc(NC(=O)c2ccc(N)cc2)cc1 | -1 | 2 | 4 | -10 | .
CCN1/C(=C\c2ccc3cc(C)ccc3[n+]2CC)Sc2cc(C)c(C)cc21 | 85* | -4 | 49 | -3 | 85*
COc1ccc(-c2noc(CCC(=O)NCCCN3CCN(c4ccccc4F)CC3)n2)cc1 | 55* | -4 | 1 | -4 | 13 | MPTP abs DR=8.8*;MPTP counter DR=20*
CSc1nc2ccc(NS(=O)(=O)c3ccc4c(c3)OCCO4)cc2s1 | 55* | 3 | 0 | -7 | 101*
Cc1nc2ccccc2nc1SCC(=O)c1ccccc1 | 75* | 2 | -2 | 1 | 71*
O=C(Nc1cccc(Cl)c1)Nc1ccc2c(c1)C(=O)OC2 | 80* | -2 | -2 | 31* | 85*
O=C(N/N=C/c1c(O)ccc2ccccc12)c1cccc(C(F)(F)F)c1 | 99* | 17 | -28 | 21* | 42*
COc1ccc(C(=O)NNC(=O)c2snnc2C)cc1 | 1 | 3 | 2 | -1 | .
CCCS(=O)(=O)N1CCC(C(=O)Oc2ccc(OC)cc2)CC1 | 0 | -8 | 0 | -1 | .
